Screens deposited in PubChem by several laboratories.
Rad51 HR inh – Rad51 (human) homologous recombination inhibition | Q06609 | hRad51 DNA strand exchange, fluorescence dequenching | inhibition, % at 10 µM | actives 0.085% (n = 200,000);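 active = inhibition above 40% at the single screening dose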;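 note: 0% = DMSO control wells and 100% = blanks with heterologous ssDNA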
Target sequence (Q06609 whole entry, looked up): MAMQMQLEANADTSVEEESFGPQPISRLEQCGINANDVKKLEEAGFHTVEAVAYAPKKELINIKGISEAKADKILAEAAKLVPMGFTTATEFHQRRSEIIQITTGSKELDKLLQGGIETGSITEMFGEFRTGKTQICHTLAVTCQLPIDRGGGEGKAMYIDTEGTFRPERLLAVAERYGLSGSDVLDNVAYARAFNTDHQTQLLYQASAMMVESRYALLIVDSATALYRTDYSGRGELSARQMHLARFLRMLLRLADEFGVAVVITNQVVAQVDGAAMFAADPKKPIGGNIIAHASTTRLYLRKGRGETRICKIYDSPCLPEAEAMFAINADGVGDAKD
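Material: hRad51 filaments on single-stranded DNA; Reagent: Donor/quencher-labelled 47-bp dsDNA substrate; Compound: 10 µM final, single point; Schedule: 37 °C 15-min filament assembly, 30-min compound preincubation, 15-min exchange; Technique: FRET fluorescence, excitation 485 nm, emission 520 nm; Benchmarks: control wells and blank wells on each plate.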
MDM2 E3 inh – inhibitors of human Mdm2 E3 ubiquitin ligase | Q00987 | cell-based MDM2 ubiquitination luciferase reporter, 2 h; 0 = plate control, 100 = twice control, blank-subtracted | signal enhancement, % at 5 µM | actives 0.11% (n = 210,000) | AID 1230;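 active = signal enhancement of 30% or more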;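 note: luminescence tracks abundance of the self-degrading MDM2-luciferase fusion protein; higher signal means inhibition of MDM2 E3 ligase activity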
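Material: stable MDM2–luciferase fusion reporter cells / Quantity: 2000 cells/well / Dosing: single 5 µM compound dose, 0.2% final DMSO / Buffer or medium: DMEM / Schedule: 4 h cell settling then 2 h compound exposure, 37 °C / Detection: luminescence with SteadyLite reagent, 15 min at room temperature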
PERK inh – human PERK inhibition, primary cell-based screen; Q9NZJ5; CHO PERK-DD fusion, SEAP luminescence translation reporter; inhibition, % at 5.6 µM; actives 0.17% (n = 220,000);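 active = inhibition above the mean inhibition of all tested compounds plus 3 SD, set separately per screening campaign, cut at about 2.9% in these data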;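 note: PERK kinase domain activated by AP20187 dimerizer at 100 nM; 0% = DMSO with dimerizer and 100% = rapamycin at 8.4 µM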
Hck Nef HTS – human Hck-Nef kinase inhibition. Recombinant Hck-YEEI plus Nef, Z-Lyte FRET kinase assay. P08631. inhibition, % at 20 µM. actives 0.68% (n = 220,000);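 active = Hck-Nef kinase inhibition above about 50%, limit read from the data; inactive = inhibition below that limit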;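 note: 0% = DMSO with Hck plus Nef and 100% = Hck alone without Nef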
TAG inh – inhibitors of triacylglycerol accumulation. H9c2 cells, Nile Red lipid (TAG) fluorescence; cells loaded with 200 µM oleic acid. inhibition, % at 12.5 µM. actives 0.66% (n = 230,000). AID 651582;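 active = pattern-corrected inhibition of lipid staining of at least 50% with the nuclear-stain viability signal not falling by more than 50%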;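 note: 0% = DMSO wells and 100% = triacsin C control wells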
PKD1 inh – blocks activity of human protein kinase D1; inhibition, % (no concentration beside the values); PKD1 kinase fluorescence polarization assay; AID 797; actives 0.056% (n = 200,000); in the data active = inhibition above about 50%
Hck-Nef confirm – confirmation of Hck-Nef kinase inhibitors; Recombinant Hck-YEEI:Nef, Z-Lyte FRET kinase assay; shares compounds with Hck Nef HTS; actives 28% (n = 1,300); AID 463188; calls only at 10 µM;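 active = average inhibition of at least 50%, with Z-scores no higher than 3 in both the phospho-tyrosine peptide and fluorescence counterscreens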
Numbers without * were called inactive. Compounds with a hit are over-represented: about 1.3% of the library has one in this group of screens.

CCOC(=O)c1ccc2ncc(C(=O)OCC)c(Nc3ccc(N4CCOCC4)cc3)c2c1 was read as Rad51 HR inh 1, MDM2 E3 inh -8, PERK inh 0, Hck Nef HTS 73*, TAG inh 26, PKD1 inh 2 and Hck-Nef confirm active.
COCCCNC1=C(Cl)C(=O)c2ccccc2C1=O was read as Rad51 HR inh 19, MDM2 E3 inh -9, PERK inh 1, Hck Nef HTS 9 and TAG inh 24.
`Cc1cc(SCC(=O)OCC(=O)c2c(N)n(C)c(=O)n(C)c2=O)c(C)cc1Br` gave Rad51 HR inh -5, MDM2 E3 inh -8, PERK inh 0, Hck Nef HTS 55*, TAG inh 2, PKD1 inh 5 and Hck-Nef confirm inactive.
`CC(=O)Nc1ccc(S(=O)(=O)N(C)CC(=O)OCC(=O)N2CCc3ccccc32)cc1` gave MDM2 E3 inh 47*, PERK inh 1, Hck Nef HTS 10, TAG inh 10 and PKD1 inh -5.
Screening COc1ccc(C(C)(NC(C)=O)c2nc(-c3cccc(C(=O)O)c3)cs2)cc1 (stereo unspecified) returned TAG inh 6.
Screening CC(C)(C)C(=O)Nc1cc(S(=O)(=O)Nc2ccc(Cl)cc2)ccc1Cl returned Rad51 HR inh -10, MDM2 E3 inh -8, PERK inh -1, Hck Nef HTS 2 and PKD1 inh -7.
`CC1(C(=O)NS(=O)(=O)c2cccc(Cl)c2)CCN1C(=O)C1CCCCC1` (stereo unspecified) gave TAG inh 14.
`Cc1c2c(n3c(nc4ccccc43)c1C#N)N(CCCN(C)C)CC2` gave Rad51 HR inh 1, MDM2 E3 inh -2, PERK inh 0, Hck Nef HTS 54*, TAG inh 15, PKD1 inh -5 and Hck-Nef confirm inactive.
COc1ccc(-c2ccc3c(c2)O[C@H](CN(C)C(=O)Nc2ccccc2F)[C@@H](C)CN([C@H](C)CO)S3(=O)=O)cc1 was read as TAG inh 44.
For Cc1cccc(N2CSC3=C(C#N)C(c4ccc(C)o4)CC(=O)N3C2)c1 (stereo unspecified) the results were Rad51 HR inh 3, MDM2 E3 inh -9, PERK inh 0, Hck Nef HTS 80* and PKD1 inh -7.
COc1cc2nc(SCC(=O)NCc3ccco3)n(Cc3ccc(Cl)cc3)c(=O)c2cc1OC was read as Rad51 HR inh 2, MDM2 E3 inh -6, PERK inh 0, Hck Nef HTS 100*, PKD1 inh -9 and Hck-Nef confirm active.
For c1ccc(CCNc2ccc3c(c2)Cc2ccccc2-3)nc1 the results were TAG inh -16.
For Cc1cc(N)n(-c2ccc(Oc3ccccc3)c(S(=O)(=O)O)c2)n1 the results were Rad51 HR inh 6, MDM2 E3 inh -8, PERK inh 1, Hck Nef HTS 23, TAG inh -10 and PKD1 inh -4.
`COc1cc2[nH]c3c(c2cc1OC)CCN1CCCC[C@@H]31` gave Rad51 HR inh -7.
For COc1ccc(-c2cc(-c3ccco3)[nH]c(=O)c2C#N)cc1OC the results were Rad51 HR inh -33, MDM2 E3 inh -14, PERK inh 0, Hck Nef HTS 53*, TAG inh 3 and Hck-Nef confirm inactive.
`CCC(NC(=O)Nc1cc(C)on1)(C(F)(F)F)C(F)(F)F` gave Rad51 HR inh -3, MDM2 E3 inh -15, PERK inh 3.2*, Hck Nef HTS 23 and TAG inh 9.
For CC1(C(=O)N2Cc3ccccc3C2)CCN1C(=O)C1(c2ccccc2)CC1 (stereo unspecified) the results were TAG inh -17.
`CCOC(=O)c1cc(C(=O)Nc2ccc(C)c(F)c2)nn1C` gave Rad51 HR inh 4, MDM2 E3 inh -9, PERK inh 1, Hck Nef HTS 106*, PKD1 inh -1 and Hck-Nef confirm inactive.
